Laboratory results as given in ChEMBL document CHEMBL1156175, “Synthesis, molecular modeling and biological evaluation of PSB as targeted antibiotics” (Bioorg Med Chem, 2010).
In brackets after ≈: the same amount, converted by molar mass.

Columns and labels:
Pseudomonas aeruginosa = test: Antibacterial activity against Pseudomonas aeruginosa ATCC 13525 after 24 hrs by colorimetric method using dye MTT; type: functional; conditions: ATCC 13525, 24 h
Summary of the method: (§1)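 Mueller–Hinton broth microdilution; compounds from DMSO stock (50 μg/mL) serially diluted in medium; inoculum approx. 10⁵ cfu/mL; 37 °C for 24 h. After visual MIC reading, PBS (0.01 mol/L, pH 7.4) containing 2 mg/mL MTT added, incubated 4–5 h at room temperature, then 12 h at room temperature; OD read at 550 nm. MIC is the average of triplicates.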

[1] = molecular target: T1, 3-oxoacyl-[acyl-carrier-protein] synthase 3 (Escherichia coli, UniProt C3TDZ2); test: Inhibition of Escherichia coli KAS3 after 25 mins assessed as incorporation of 3H signal in the final product by liquid scintillation counter
T1 sequence (C3TDZ2 whole entry): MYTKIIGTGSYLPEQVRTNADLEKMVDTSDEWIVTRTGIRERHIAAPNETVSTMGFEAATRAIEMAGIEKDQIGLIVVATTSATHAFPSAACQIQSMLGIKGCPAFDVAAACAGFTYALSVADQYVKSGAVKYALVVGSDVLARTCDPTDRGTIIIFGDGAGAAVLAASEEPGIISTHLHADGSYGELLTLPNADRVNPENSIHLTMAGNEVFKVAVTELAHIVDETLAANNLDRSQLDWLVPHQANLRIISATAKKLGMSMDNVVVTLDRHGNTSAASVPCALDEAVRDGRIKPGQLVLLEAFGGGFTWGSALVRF

Bacillus subtilis = test: Antibacterial activity against Bacillus subtilis ATCC 6633 after 24 hrs by colorimetric method using dye MTT; type: functional; conditions: ATCC 6633, 24 h; summary of the method: as §1
Escherichia coli = test: Antibacterial activity against Escherichia coli ATCC 35218 after 24 hrs by colorimetric method using dye MTT; type: functional; conditions: ATCC 35218, 24 h; summary of the method: as §1
Staphylococcus aureus = test: Antibacterial activity against Staphylococcus aureus ATCC 6538 after 24 hrs by colorimetric method using dye MTT; type: functional; conditions: ATCC 6538, 24 h; summary of the method: as §1
[2] = molecular target: T1, 3-oxoacyl-[acyl-carrier-protein] synthase 3; test: Inhibition of Escherichia coli KAS3 after 1 min assessed as incorporation of 3H signal in the final product by liquid scintillation counter; conditions: in the assay text read “after 25 mins” for “after 1 min”
Summary of the method: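 His-tagged ecKAS III expressed in E. coli BL21(DE3) (pET30) and purified on Ni–NTA. Reaction in 20 mM sodium phosphate pH 7.0, 0.5 mM DTT, 0.25 mM MgCl₂ with holo-ACP and 1 nM enzyme, preincubated 1 min. Started with acetyl-CoA, NADH and NADPH (0.5 mM each for the last two); run 25 min. Stopped with ice-cold TCA; protein pellet washed and dissolved in NaOH; ³H incorporation read by liquid scintillation. Inhibitors added from DMSO stock, final DMSO ≤2%.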

Cc1ccc(C(=O)NCC(C)/N=C/c2cc(Br)cc(Br)c2O)c(O)c1 (stereo unspecified)
MIC (Pseudomonas aeruginosa): 12.5 mg/L (≈ 26.6 µM)
IC50 [1]: 11.4 µM
MIC (Bacillus subtilis): 3.13 mg/L (≈ 6.66 µM)
MIC (Escherichia coli): 0.78 mg/L (≈ 1.66 µM)
MIC (Staphylococcus aureus): > 50 mg/L

Cc1ccc(C(=O)NCC(C)/N=C/c2cc(F)ccc2O)c(O)c1 (stereo unspecified)
MIC (Pseudomonas aeruginosa): > 50 mg/L
IC50 [1]: 17.1 µM
MIC (Bacillus subtilis): 3.13 mg/L (≈ 9.47 µM)
MIC (Escherichia coli): 6.25 mg/L (≈ 18.9 µM)
MIC (Staphylococcus aureus): 12.5 mg/L (≈ 37.8 µM)

CC(CNC(=O)c1ccccc1O)/N=C/c1cc(F)ccc1O (stereo unspecified)
IC50 [2]: 38.3 µM

CC(CNC(=O)c1cc(Br)ccc1O)/N=C/c1cc(Cl)ccc1O (stereo unspecified)
IC50 [1]: > 121 µM

CC(CNC(=O)c1cc(Br)ccc1O)/N=C/c1cc(Cl)cc(Cl)c1O (stereo unspecified)
IC50 [1]: 19.6 µM

Cc1ccc(C(=O)NCC(C)/N=C/c2c(O)ccc3ccccc23)c(O)c1 (stereo unspecified)
MIC (Pseudomonas aeruginosa): > 50 mg/L
IC50 [1]: 12.9 µM
MIC (Bacillus subtilis): 6.25 mg/L (≈ 17.2 µM)
MIC (Escherichia coli): 12.5 mg/L (≈ 34.5 µM)
MIC (Staphylococcus aureus): > 50 mg/L

Cc1ccc(C(=O)NCC(C)/N=C/c2cc(I)cc(I)c2O)c(O)c1 (stereo unspecified)
IC50 [2]: 26.5 µM

CC(CNC(=O)c1ccccc1O)/N=C/c1cc(Br)cc(Br)c1O (stereo unspecified)
MIC (Pseudomonas aeruginosa): 0.78 mg/L (≈ 1.71 µM)
IC50 [2]: 6.86 µM
MIC (Bacillus subtilis): 12.5 mg/L (≈ 27.4 µM)
MIC (Escherichia coli): 25 mg/L (≈ 54.8 µM)
MIC (Staphylococcus aureus): 6.25 mg/L (≈ 13.7 µM)

CC(CNC(=O)c1ccccc1O)/N=C/c1cc(Cl)cc(Cl)c1O (stereo unspecified)
MIC (Pseudomonas aeruginosa): 0.2 mg/L (≈ 0.545 µM)
IC50 [2]: 0.844 µM
MIC (Bacillus subtilis): 1.56 mg/L (≈ 4.25 µM)
MIC (Escherichia coli): 0.39 mg/L (≈ 1.06 µM)
MIC (Staphylococcus aureus): 3.13 mg/L (≈ 8.52 µM)

Cc1ccc(C(=O)NCC(C)/N=C/c2cc(Cl)ccc2O)c(O)c1 (stereo unspecified)
IC50 [2]: 24.9 µM

CC(CNC(=O)c1cc(Br)ccc1O)/N=C/c1ccccc1O (stereo unspecified)
IC50 [1]: > 133 µM

CC(CNC(=O)c1ccccc1O)/N=C/c1c(O)ccc2ccccc12 (stereo unspecified)
IC50 [2]: 56.7 µM

Cc1ccc(C(=O)NCC(C)/N=C/c2cc(Br)ccc2O)c(O)c1 (stereo unspecified)
IC50 [1]: 16.2 µM

CC(CNC(=O)c1cc(Br)ccc1O)/N=C/c1cc(F)ccc1O (stereo unspecified)
IC50 [2]: 56 µM

Cc1ccc(C(=O)NCC(C)/N=C/c2ccccc2O)c(O)c1 (stereo unspecified)
IC50 [2]: 25.2 µM

CC(CNC(=O)c1ccccc1O)/N=C/c1cc(Br)ccc1O (stereo unspecified)
IC50 [1]: 16 µM

CC(CNC(=O)c1cc(Br)ccc1O)/N=C/c1c(O)ccc2ccccc12 (stereo unspecified)
IC50 [2]: 25.6 µM

Cc1ccc(C(=O)NCC(C)/N=C/c2cc(I)ccc2O)c(O)c1 (stereo unspecified)
MIC (Pseudomonas aeruginosa): 3.13 mg/L (≈ 7.14 µM)
IC50 [1]: 1.03 µM
MIC (Bacillus subtilis): 1.56 mg/L (≈ 3.56 µM)
MIC (Escherichia coli): 0.39 mg/L (≈ 0.89 µM)
MIC (Staphylococcus aureus): 1.56 mg/L (≈ 3.56 µM)

CC(CNC(=O)c1cc(Br)ccc1O)/N=C/c1cc(Br)cc(Br)c1O (stereo unspecified)
IC50 [2]: > 93.5 µM

NC[C@H]1O[C@H](O[C@H]2[C@H](O)[C@@H](O[C@H]3O[C@H](CO)[C@@H](O)[C@H](N)[C@H]3O)[C@H](N)C[C@@H]2N)[C@H](O)[C@@H](O)[C@@H]1O [KANAMYCIN]
MIC (Pseudomonas aeruginosa): 3.13 mg/L (≈ 6.46 µM)
MIC (Bacillus subtilis): 1.56 mg/L (≈ 3.22 µM)
MIC (Escherichia coli): 3.13 mg/L (≈ 6.46 µM)
MIC (Staphylococcus aureus): 1.56 mg/L (≈ 3.22 µM)

CC(CNC(=O)c1cc(Br)ccc1O)/N=C/c1cc(I)ccc1O (stereo unspecified)
IC50 [1]: 18.5 µM

CC(CNC(=O)c1cc(Br)ccc1O)/N=C/c1cc(Br)ccc1O (stereo unspecified)
IC50 [2]: 36.6 µM

CC(CNC(=O)c1ccccc1O)/N=C/c1cc(I)ccc1O (stereo unspecified)
MIC (Pseudomonas aeruginosa): 3.13 mg/L (≈ 7.38 µM)
IC50 [1]: 1.84 µM
MIC (Bacillus subtilis): 0.78 mg/L (≈ 1.84 µM)
MIC (Escherichia coli): 6.25 mg/L (≈ 14.7 µM)
MIC (Staphylococcus aureus): 12.5 mg/L (≈ 29.5 µM)

CC(CNC(=O)c1ccccc1O)/N=C/c1cc(Cl)ccc1O (stereo unspecified)
MIC (Pseudomonas aeruginosa): 3.13 mg/L (≈ 9.41 µM)
IC50 [1]: 16.4 µM
MIC (Bacillus subtilis): > 50 mg/L
MIC (Escherichia coli): 12.5 mg/L (≈ 37.6 µM)
MIC (Staphylococcus aureus): > 50 mg/L

Cc1ccc(C(=O)NCC(C)/N=C/c2cc(Cl)cc(Cl)c2O)c(O)c1 (stereo unspecified)
MIC (Pseudomonas aeruginosa): 25 mg/L (≈ 65.6 µM)
IC50 [2]: 4.59 µM
MIC (Bacillus subtilis): 1.56 mg/L (≈ 4.09 µM)
MIC (Escherichia coli): 3.13 mg/L (≈ 8.21 µM)
MIC (Staphylococcus aureus): 6.25 mg/L (≈ 16.4 µM)

CC(CNC(=O)c1ccccc1O)/N=C/c1ccccc1O (stereo unspecified)
IC50 [2]: 27.3 µM

CC(CNC(=O)c1cc(Br)ccc1O)/N=C/c1cc(I)cc(I)c1O (stereo unspecified)
IC50 [2]: > 79.5 µM

CC(CNC(=O)c1ccccc1O)/N=C/c1cc(I)cc(I)c1O (stereo unspecified)
MIC (Pseudomonas aeruginosa): 6.25 mg/L (≈ 11.4 µM)
IC50 [2]: 4.65 µM
MIC (Bacillus subtilis): 12.5 mg/L (≈ 22.7 µM)
MIC (Escherichia coli): > 50 mg/L
MIC (Staphylococcus aureus): 12.5 mg/L (≈ 22.7 µM)
